In the library only some 1.2% were active in any assay of this set; here they are far more common.
NSD2 HMT inh: blocks human histone methyltransferase NSD2. O96028. NSD2 peptide methylation, AlphaScreen, 120 min. inhibition, % at 12.5 µM. 310,000 tested, 0.54% active; in the data active = inhibition above about 50%
TDP2 inh: blocks human TDP2 phosphodiesterase activity; inhibition, % at 12.8 µM; O95551; 370,000 tested, 0.34% active; AID 720702; recombinant TDP2, T5PNP hydrolysis, p-nitrophenol absorbance 415 nm;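 active = inhibition above the mean of all tested compounds plus 3 SD, set per campaign, cut at about 25% in these data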
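Material: recombinant human TDP2; quantity: TDP2 enzyme at 120 nM final; medium: Tris-HCl pH 7.5 with MgCl2; compound: single concentration, 12.8 µM nominal, with 1% DMSO; incubation: 2 h enzyme incubation at 37 °C; signal: epi absorbance; measure: percent inhibition; benchmarks: high control without enzyme, low control DMSO plus TDP2; repeats: singlicate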
SUMO HTRF inh: blocks human SUMOylation mediated by UBC9; 290,000 tested, 0.36% active; HTRF SUMOylation assay, SAE1/SAE2 + UBC9, in vitro; inhibition, % at 35 µM; P63279; in the data active = inhibition above about 50%, passing the limit was not always enough
CTSL1 counter: blocks F. hepatica cathepsin L1 in PFM18AAP counter-screen; inhibition, % at 5.96 µM; recombinant F. hepatica cathepsin L1, Z-Leu-Arg-MCA fluorescence; 300,000 tested, 0.49% active; AID 1906;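 active = inhibition above the mean of all tested compounds plus 3 SD, set per screening campaign, cut at about 17% in these data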
TDP2 confirm: confirmation of human TDP2 inhibitors; shares compounds with TDP2 inh; recombinant human TDP2, absorbance read-out; inhibition, % at 12.8 µM; 1,100 tested, 22% active; AID 743263; in the data active = inhibition above about 25%
Large screens that a line does not name were inactive (follow-up assays come after a bar, where shown).

CC(O)(c1ccc(F)c(F)c1)c1nc(-c2ccoc2)cs1 (configuration not stated)	none (no result: SUMO HTRF inh, CTSL1 counter)
COc1cc(CN2CCN(Cc3cccc(OC)c3OC)CC2)cc(OC)c1	TDP2 inh 26 | TDP2 confirm inactive
Cc1coc2c1C(=O)C(=O)c1c-2ccc2c1CCCC2(C)C	none (no result: NSD2 HMT inh)
Cc1ccc(NC2=CC(=O)C(=O)c3ccccc32)c(C)c1	none (no result: SUMO HTRF inh, CTSL1 counter)
CN1C(=O)/C(=C/c2ccc(C(=O)Nc3ccc(O)cc3C(=O)O)cc2)SC1=S	TDP2 inh 28 | TDP2 confirm inactive
CCc1nnc(N/N=C/c2ccccc2Cl)n1N	TDP2 inh 61 | TDP2 confirm inactive
COc1cc([N+](=O)[O-])ccc1NC(=O)NCCCN1CCCC1=O	none
COCCn1cnc2c1c(=O)n(CC(=O)NC(=O)NC(C)(C)C)c(=O)n2Cc1ccccc1	TDP2 inh 39 (no result: CTSL1 counter) | TDP2 confirm inactive
CN(C)C(CNC(=O)C1CCN(S(=O)(=O)c2ccccc2C(F)(F)F)CC1)Cc1ccccc1 (configuration not stated)	none (no result: SUMO HTRF inh, CTSL1 counter)
O=C(N/N=C/c1ccc(-c2ccccc2[N+](=O)[O-])o1)c1cccnc1	TDP2 inh 36 | TDP2 confirm inactive
Cc1cccc(C)c1NC(=O)c1ccc(-n2cnnn2)cc1	none
CCC1CCCCN1C(=O)c1ccc(OC2CCN(C(=O)CCOC)CC2)cc1 (configuration not stated)	none
CCN(CC)S(=O)(=O)c1ccc(N2CCN(S(=O)(=O)c3ccccc3)CC2)nc1	TDP2 inh 25 (no result: CTSL1 counter) | TDP2 confirm inactive
O=C(Cc1ccc(S(=O)(=O)N2CCOCC2)s1)NCCOc1ccccc1	none (no result: SUMO HTRF inh)
CCNC(=O)N(C)[C@H]1C[C@@H](c2ccccc2)N(C(C)=O)C[C@H]1CO	none (no result: NSD2 HMT inh, SUMO HTRF inh, CTSL1 counter)
COc1ccc(C(C)=O)cc1CSc1ccc2c(c1)OCCO2	none
C[C@H]1[C@H](c2ccccc2)Oc2ccc(Cl)cc2S(=O)(=O)N1C[C@@H]1CCCN1C(=O)OC(C)(C)C	none (no result: NSD2 HMT inh, SUMO HTRF inh, CTSL1 counter)
CCN1C(=O)[C@H]2[C@H]3CN=C(SCc4ccc(C)cc4)N3[C@@](Cc3ccccc3)(C(=O)OC)[C@H]2C1=O	none (no result: NSD2 HMT inh, SUMO HTRF inh, CTSL1 counter)
Cc1noc(N)c1C1(O)C(=O)Nc2c(Cl)cc(Cl)cc21 (configuration not stated)	none
O=c1cc(-c2ccccc2)[nH][nH]1	TDP2 inh 59 | TDP2 confirm inactive
COc1ccc(Oc2c(C(F)(F)F)oc3cc(OCC(=O)O)ccc3c2=O)cc1	none
COC(=O)[C@]12C[C@H](CC(=O)NCCCCc3ccccc3)C(=O)N(CCC3=CCCCC3)C1=C[C@H](C1CCCC1)O[C@@H]2C	none (no result: NSD2 HMT inh, SUMO HTRF inh, CTSL1 counter)
CCc1nnc(N/N=C/c2ccccc2F)n1N	TDP2 inh 66 | TDP2 confirm inactive
N#Cc1cc(Cl)c(N2CCOCC2)cc1C#N	none
CCn1cc(C(=O)NCc2ccc3c(c2)OCO3)c(=O)c2cc(S(=O)(=O)N3CCOCC3)ccc21	none
CC1=C(C(=O)OCC(C)C)C2(O)C(=O)c3ccccc3C2(O)N1 (configuration not stated)	TDP2 inh 47 | TDP2 confirm inactive
CCOC(=O)c1c(C)oc2c1cc(NS(=O)(=O)c1ccc(C(=O)O)cc1)c1ccccc12	TDP2 inh 34 | TDP2 confirm inactive
CCOC(=O)CSC1=NC(=O)/C(=C/c2ccc(Br)cc2)S1	TDP2 inh 25 | TDP2 confirm inactive
CC(C)c1ccc(NC(=O)NCc2ccccn2)cc1	TDP2 inh 52 | TDP2 confirm inactive
CCNC(=S)NNC(=O)Cn1c(=O)c2c(ncn2CCOC)n(Cc2ccccc2)c1=O	none
COc1ccc(NC(=O)CSc2nnc(-c3cc(C)[nH]n3)n2N)cc1OC	TDP2 inh 30 | TDP2 confirm inactive
CCC(=O)N(CC)C1=C(O)c2ccccc2C(=O)C1=O	TDP2 inh 29 | TDP2 confirm inactive
C[C@@H]1COc2cc(N3CCSCC3)ccc2S(=O)(=O)N1	none (no result: NSD2 HMT inh, SUMO HTRF inh, CTSL1 counter)
CC(=O)C1=C(O)C(=O)N(CCc2c[nH]c3ccccc23)C1c1ccc(C)cc1 (configuration not stated)	none
CCOC(=O)/C=C/c1ccc2c(c1)S(=O)(=O)N(Cc1ccc(OC)cc1)[C@H]2CC(=O)OCC	none (no result: NSD2 HMT inh, SUMO HTRF inh)
COc1ccc(-n2c(N)c(C(=O)NCc3ccco3)c3nc4ccccc4nc32)cc1	TDP2 inh 27 | TDP2 confirm inactive
Cc1[nH][nH]c(=O)c1C(c1cc(Br)ccc1O)c1c(C)[nH][nH]c1=O	TDP2 inh 30 | TDP2 confirm inactive
CC1=NN(c2ccc(N)cc2)C(=O)C1	TDP2 inh 38 | TDP2 confirm inactive
C=CCOC(=O)C1=C(C)NC2(O)c3ccccc3C(=O)C12O (configuration not stated)	TDP2 inh 43 | TDP2 confirm inactive
O=c1[nH]cc(CN2CCOCC2)c(=O)[nH]1	none (no result: SUMO HTRF inh, CTSL1 counter)
O=c1cc(-c2ccccc2)oc2cc(O)c(O)c(O)c12	none (no result: NSD2 HMT inh, SUMO HTRF inh, CTSL1 counter)
Cc1[nH]c(C)c(S(=O)(=O)N(C)Cc2ccccc2)c1C(=O)N1CCCC1	TDP2 inh 28 | TDP2 confirm inactive
CCOC(=O)N1CCN(C(=O)C[C@H]2C[C@@]3(C(=O)OC)C(=C[C@H](C4CCCC4)O[C@@H]3C)N(Cc3cccc4ccccc34)C2=O)CC1	none (no result: NSD2 HMT inh, SUMO HTRF inh, CTSL1 counter)
CCN(c1ccccc1C(=O)O)S(=O)(=O)c1ccc2[nH]c(=O)[nH]c2c1	none (no result: CTSL1 counter)
CCOC(=O)c1cc2c(=Cc3ccc(N(C)C)cc3)c3ccccc3n2[n+]1C	TDP2 inh 52 (no result: SUMO HTRF inh, CTSL1 counter) | TDP2 confirm 56
COc1cccc(/C=N/Nc2nnc(C)n2N)c1OCc1ccccc1Cl	TDP2 inh 54 | TDP2 confirm inactive
COc1ccc(-n2c(N)c(C(=O)NCc3ccco3)c3nc4ccccc4nc32)cc1OC	none (no result: NSD2 HMT inh)
CC(C)C(C(=O)NCc1ccccc1)N1CCN(CCN2CCOCC2)CC1 (configuration not stated)	none (no result: NSD2 HMT inh, SUMO HTRF inh, CTSL1 counter)
COc1ccccc1N(Cc1ccccc1)S(=O)(=O)c1cccc(C(=O)N2CCCCC2)c1	none (no result: SUMO HTRF inh, CTSL1 counter)
CCc1ccc(CN(C)Cc2nc(-c3cccc(Cl)c3)no2)nc1	TDP2 inh 28 | TDP2 confirm inactive
Cc1cccc(C)c1NC(=O)C(c1ccccc1)N1CCN(C/C=C/c2ccccc2)CC1 (configuration not stated)	none (no result: NSD2 HMT inh, SUMO HTRF inh, CTSL1 counter)
Cc1nn(CCO)c(N)c1C1(O)C(=O)Nc2c(Cl)cc(Cl)cc21 (configuration not stated)	TDP2 inh 28 | TDP2 confirm inactive
Nc1ccc(O)c2c1C(=O)c1ccccc1C2=O	none (no result: NSD2 HMT inh)
CN1CCCCC(NC(=O)c2ccc(F)cc2)C1=O (configuration not stated)	none (no result: NSD2 HMT inh, SUMO HTRF inh, CTSL1 counter)
C[n+]1c2cc(N)ccc2cc2ccc(N)cc21	TDP2 inh 29 (no result: NSD2 HMT inh, SUMO HTRF inh, CTSL1 counter) | TDP2 confirm 28
Nn1cnnc1N/N=C/c1ccccc1C(F)(F)F	TDP2 inh 51 | TDP2 confirm inactive
Cc1c(NC(=O)c2ccc3c(c2)C(=O)N(CC2CCCO2)C3=O)cccc1C(=O)O (configuration not stated)	none
CCCN1CCN(CCCNC(=O)Cn2nc(C)n3c(cc4cc(OC)ccc43)c2=O)CC1	TDP2 inh 27 (no result: SUMO HTRF inh) | TDP2 confirm inactive
CCCCCCCCN1C(=O)[C@@H](CC(=O)N2CCN(C(=O)c3ccco3)CC2)C[C@@]2(C(=O)OC)C1=C[C@H](C(C)C)O[C@@H]2C1CC1	none (no result: NSD2 HMT inh, SUMO HTRF inh, CTSL1 counter)
N#CC(C#N)=C1NC(N)=C(C#N)C(c2ccccc2)=C1C#N	TDP2 inh 32 | TDP2 confirm 29
COc1cc(CN2CC(C)OC(C)C2)cc(OC)c1 (configuration not stated)	TDP2 inh 24 (no result: SUMO HTRF inh) | TDP2 confirm inactive
O=S(=O)(Nc1c(S(=O)(=O)c2ccccc2)c2nc3ccccc3nc2n1C1CCCCC1)c1ccccc1	NSD2 HMT inh 141, TDP2 inh 89, SUMO HTRF inh 99 | TDP2 confirm 84
C[C@@H]1ON(C)[C@H]2C[C@H]3c4cc(-c5ccc(F)cc5)ccc4CCN3C[C@@H]12	none (no result: NSD2 HMT inh, SUMO HTRF inh, CTSL1 counter)
